Experimental data reported in ChEMBL document CHEMBL1166003, “Triterpene glycosides from Curculigo orchioides and their cytotoxic activity” (J Nat Prod, 2010).
The source made the active and inactive calls. No cut-off for these calls is given here.

Key:
HL-60 [1] = assay: Cytotoxicity against human HL60 cells after 72 hrs by MTT assay; type: functional, cell-based; settings: HL-60, 72 h
Summary of the method: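 HL-60 (JCRB 0085) kept in RPMI 1640 with 10% heat-inactivated FBS, penicillin/streptomycin, 37 °C, 5% CO2. Seeded at 4 × 10^4 cells/mL, preincubated 24 h, then dosed from EtOH-H2O (1:1) to final 0.01-20 µg/mL; vehicle-only controls. After 72 h, modified MTT read-out: MTT 4 h, centrifugation, formazan dissolved in DMSO, A550. Triplicate; IC50 taken as 50% reduction of viable cells.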

HL-60 [2] = assay: Cytotoxicity against human HL60 cells at 20 uM after 72 hrs by MTT assay; type: functional, cell-based
DU-145 = assay: Growth inhibition of human DU145 cells after 48 hrs by SRB assay; type: functional; settings: DU-145, 48 h
Summary of the method: (§1)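 Part of a 39-line human cancer cell panel, run by a modified NCI method. Cells were plated at suitable density in RPMI 1640 with 5% FBS and left to attach overnight before compound addition. Read-out was GI50.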

OVCAR-3 = assay: Growth inhibition of human OVCAR-3 cells after 48 hrs by SRB assay; type: functional; settings: OVCAR-3, 48 h; summary of the method: as §1
MKN-74 = assay: Growth inhibition of human MKN74 cells after 48 hrs by SRB assay; type: functional; settings: MKN-74, 48 h; summary of the method: as §1
MDA-MB-231 = assay: Growth inhibition of human MDA-MB-231 cells after 48 hrs by SRB assay; type: functional; settings: MDA-MB-231, 48 h; summary of the method: as §1
HCC 2998 = assay: Growth inhibition of human HCC2998 cells after 48 hrs by SRB assay; type: functional; settings: HCC 2998, 48 h; summary of the method: as §1
HCT-116 = assay: Growth inhibition of human HCT116 cells after 48 hrs by SRB assay; type: functional; settings: HCT-116, 48 h; summary of the method: as §1
[3] = Growth inhibition of human HBC5 cells after 48 hrs by SRB assay; type: functional; settings: HBC5, 48 h; summary of the method: as §1
OVCAR-4 = assay: Growth inhibition of human OVCAR4 cells after 48 hrs by SRB assay; type: functional; settings: OVCAR-4, 48 h; summary of the method: as §1
A549 = assay: Growth inhibition of human A549 cells after 48 hrs by SRB assay; type: functional; settings: A549, 48 h; summary of the method: as §1
ACHN = assay: Growth inhibition of human ACHN cells after 48 hrs by SRB assay; type: functional; summary of the method: as §1
HT-29 = assay: Growth inhibition of human HT-29 cells after 48 hrs by SRB assay; type: functional; settings: HT-29, 48 h; summary of the method: as §1
LOX IMVI = assay: Growth inhibition of human LOXIMVI cells after 48 hrs by SRB assay; type: functional; summary of the method: as §1
HCT-15 = assay: Growth inhibition of human HCT15 cells after 48 hrs by SRB assay; type: functional; settings: HCT-15, 48 h; summary of the method: as §1
KM12 = assay: Growth inhibition of human KM12 cells after 48 hrs by SRB assay; type: functional; settings: KM12, 48 h; summary of the method: as §1
PC-3 = assay: Growth inhibition of human PC3 cells after 48 hrs by SRB assay; type: functional; settings: PC-3, 48 h; summary of the method: as §1
NCI-H23 = assay: Growth inhibition of human NCI-H23 cells after 48 hrs by SRB assay; type: functional; settings: NCI-H23, 48 h; summary of the method: as §1
St-4 = assay: Growth inhibition of human St-4 cells after 48 hrs by SRB assay; type: functional; settings: St-4, 48 h; summary of the method: as §1
U-251 = assay: Growth inhibition of human U251 cells after 48 hrs by SRB assay; type: functional; settings: U-251, 48 h; summary of the method: as §1
MKN-45 = assay: Growth inhibition of human MKN45 cells after 48 hrs by SRB assay; type: functional; settings: MKN-45, 48 h; summary of the method: as §1
DMS-114 = assay: Growth inhibition of human DMS114 cells after 48 hrs by SRB assay; type: functional; settings: DMS-114, 48 h; summary of the method: as §1
NCI-H522 = assay: Growth inhibition of human NCI-H522 cells after 48 hrs by SRB assay; type: functional; settings: NCI-H522, 48 h; summary of the method: as §1
SF-295 = assay: Growth inhibition of human SF295 cells after 48 hrs by SRB assay; type: functional; settings: SF-295, 48 h; summary of the method: as §1
NCI-H460 = assay: Growth inhibition of human NCI-H460 cells after 48 hrs by SRB assay; type: functional; settings: NCI-H460, 48 h; summary of the method: as §1
MKN-7 = assay: Growth inhibition of human MKN7 cells after 48 hrs by SRB assay; type: functional; settings: MKN-7, 48 h; summary of the method: as §1
[4] = Growth inhibition of human RXF631L cells after 48 hrs by SRB assay; type: functional; settings: RXF 631, 48 h; summary of the method: as §1
[5] = Growth inhibition of human BSY1 cells after 48 hrs by SRB assay; type: functional; settings: BSY-1, 48 h; summary of the method: as §1
SF-268 = assay: Growth inhibition of human SF268 cells after 48 hrs by SRB assay; type: functional; settings: SF-268, 48 h; summary of the method: as §1
SNB-75 = assay: Growth inhibition of human SNB75 cells after 48 hrs by SRB assay; type: functional; settings: SNB-75, 48 h; summary of the method: as §1
[6] = Growth inhibition of human MKN1 cells after 48 hrs by SRB assay; type: functional; settings: MKN-1, 48 h; summary of the method: as §1
MCF7 = assay: Growth inhibition of human MCF7 cells after 48 hrs by SRB assay; type: functional; settings: MCF7, 48 h; summary of the method: as §1
SF-539 = assay: Growth inhibition of human SF539 cells after 48 hrs by SRB assay; type: functional; settings: SF-539, 48 h; summary of the method: as §1
OVCAR-5 = assay: Growth inhibition of human OVCAR5 cells after 48 hrs by SRB assay; type: functional; settings: OVCAR-5, 48 h; summary of the method: as §1
MKN-28 = assay: Growth inhibition of human MKN28 cells after 48 hrs by SRB assay; type: functional; settings: MKN-28, 48 h; summary of the method: as §1
[7] = Growth inhibition of human HBC4 cells after 48 hrs by SRB assay; type: functional; settings: HBC4, 48 h; summary of the method: as §1
DMS-273 = assay: Growth inhibition of human DMS273 cells after 48 hrs by SRB assay; type: functional; settings: DMS-273, 48 h; summary of the method: as §1
SNB-78 = assay: Growth inhibition of human SNB78 cells after 48 hrs by SRB assay; type: functional; settings: SNB-78, 48 h; summary of the method: as §1
SK-OV-3 = assay: Growth inhibition of human SKOV3 cells after 48 hrs by SRB assay; type: functional; settings: SK-OV-3, 48 h; summary of the method: as §1
OVCAR-8 = assay: Growth inhibition of human OVCAR8 cells after 48 hrs by SRB assay; type: functional; settings: OVCAR-8, 48 h; summary of the method: as §1
NCI-H226 = assay: Growth inhibition of human NCI-H226 cells after 48 hrs by SRB assay; type: functional; settings: NCI-H226, 48 h; summary of the method: as §1

Structure (SMILES): CC(C)C(=O)CC[C@@H](C)[C@H]1[C@@H](O)C[C@@]2(C)[C@@H]3CC[C@H]4C(C)(C)[C@@H](O[C@@H]5O[C@H](CO)[C@@H](O)[C@H](O)[C@H]5O)CC[C@@]45C[C@@]35C[C@H](O)[C@]12C
- IC50 (HL-60 [1]): 9000 nM

Structure (SMILES): CC(C)C(=O)CC[C@@H](C)[C@H]1[C@@H](O)C[C@@]2(C)[C@@H]3CC[C@H]4C(C)(C)[C@@H](O[C@@H]5O[C@H](CO[C@@H]6O[C@H](CO)[C@@H](O)[C@H](O)[C@H]6O)[C@@H](O)[C@H](O)[C@H]5O)CC[C@@]45C[C@@]35C[C@H](O)[C@]12C
- inhibition (HL-60 [2]): inactive

Structure (SMILES): CC(C)C(=O)CC[C@@H](C)[C@H]1[C@@H](O)C[C@@]2(C)[C@@H]3CC[C@H]4C(C)(C)[C@@H](O[C@@H]5O[C@H](CO)[C@@H](O)[C@H](O)[C@H]5O[C@@H]5O[C@H](CO)[C@@H](O)[C@H](O)[C@H]5O)CC[C@@]45C[C@@]35C[C@H](O)[C@]12C
- inhibition (HL-60 [2]): inactive

Structure (SMILES): CC(C)C(=O)CC[C@@H](C)[C@H]1[C@@H](O)C[C@@]2(C)[C@@H]3CC[C@H]4C(C)(C)[C@@H](O[C@@H]5O[C@H](CO)[C@@H](O)[C@H](O)[C@H]5O[C@@H]5O[C@@H](C)[C@H](O)[C@@H](O[C@@H]6O[C@H](CO)[C@@H](O)[C@H](O)[C@H]6O)[C@H]5O)CC[C@@]45C[C@@]35C[C@H](O)[C@]12C
- inhibition (HL-60 [2]): inactive

Structure (SMILES): CC(C)C(=O)CC[C@@H](C)[C@H]1[C@@H](O)C[C@@]2(C)[C@@H]3CC[C@H]4C(C)(C)[C@@H](O)CC[C@@]45C[C@@]35C[C@H](O)[C@]12C
- GI50 (DU-145): 2090 nM
- GI50 (OVCAR-3): 3240 nM
- GI50 (MKN-74): 2190 nM
- GI50 (MDA-MB-231): 2000 nM
- GI50 (HCC 2998): 16600 nM
- GI50 (HCT-116): 2400 nM
- GI50 [3]: 2880 nM
- GI50 (OVCAR-4): 2400 nM
- GI50 (A549): 2690 nM
- GI50 (ACHN): 2000 nM
- GI50 (HT-29): 3310 nM
- GI50 (LOX IMVI): 1550 nM
- GI50 (HCT-15): 3470 nM
- GI50 (KM12): 6170 nM
- GI50 (PC-3): 14800 nM
- GI50 (NCI-H23): 3090 nM
- GI50 (St-4): 2750 nM
- IC50 (HL-60 [1]): 1800 nM
- GI50 (U-251): 2190 nM
- GI50 (MKN-45): 64600 nM
- GI50 (DMS-114): 1780 nM
- GI50 (NCI-H522): 2880 nM
- GI50 (SF-295): 2090 nM
- GI50 (NCI-H460): 2240 nM
- GI50 (MKN-7): 1910 nM
- GI50 [4]: 1780 nM
- GI50 [5]: 1950 nM
- GI50 (SF-268): 1380 nM
- GI50 (SNB-75): 3800 nM
- GI50 [6]: 2570 nM
- GI50 (MCF7): 3800 nM
- GI50 (SF-539): 2140 nM
- GI50 (OVCAR-5): 4790 nM
- GI50 (MKN-28): 2040 nM
- GI50 [7]: 3160 nM
- GI50 (DMS-273): 2090 nM
- GI50 (SNB-78): 5010 nM
- GI50 (SK-OV-3): 4790 nM
- GI50 (OVCAR-8): 1550 nM
- GI50 (NCI-H226): 2750 nM

Structure (SMILES): CC(C)C(=O)CC[C@@H](C)[C@H]1[C@@H](O)C[C@@]2(C)[C@@H]3CC[C@H]4C(C)(C)[C@@H](O[C@@H]5O[C@H](CO)[C@@H](O)[C@H](O)[C@H]5O[C@@H]5O[C@@H](C)[C@H](O)[C@@H](O)[C@H]5O)CC[C@@]45C[C@@]35C[C@H](O)[C@]12C
- inhibition (HL-60 [2]): inactive

Structure (SMILES): CC(C)C(=O)CC[C@@H](C)[C@H]1[C@@H](O)C[C@@]2(C)[C@@H]3CC[C@H]4C(C)(C)[C@@H](O[C@@H]5O[C@H](CO)[C@@H](O)[C@H](O)[C@H]5O[C@@H]5O[C@H](CO)[C@@H](O)[C@H](O[C@@H]6O[C@H](CO)[C@@H](O)[C@H](O)[C@H]6O)[C@H]5O)CC[C@@]45C[C@@]35C[C@H](O)[C@]12C
- inhibition (HL-60 [2]): inactive
